# M1 PAM: positive allosteric modulators of human M1 muscarinic receptor. P11229. CHO-K1 hM1, Fluo-8 calcium fluorescence, ACh EC20; 0% = ACh EC20, 100% = maximal ACh. activation, % at 3 µM. hit rate 0.088% among 360,000; in the data active = activation above about 19%, passing the limit was not always enough
# Target sequence (P11229 whole entry, looked up): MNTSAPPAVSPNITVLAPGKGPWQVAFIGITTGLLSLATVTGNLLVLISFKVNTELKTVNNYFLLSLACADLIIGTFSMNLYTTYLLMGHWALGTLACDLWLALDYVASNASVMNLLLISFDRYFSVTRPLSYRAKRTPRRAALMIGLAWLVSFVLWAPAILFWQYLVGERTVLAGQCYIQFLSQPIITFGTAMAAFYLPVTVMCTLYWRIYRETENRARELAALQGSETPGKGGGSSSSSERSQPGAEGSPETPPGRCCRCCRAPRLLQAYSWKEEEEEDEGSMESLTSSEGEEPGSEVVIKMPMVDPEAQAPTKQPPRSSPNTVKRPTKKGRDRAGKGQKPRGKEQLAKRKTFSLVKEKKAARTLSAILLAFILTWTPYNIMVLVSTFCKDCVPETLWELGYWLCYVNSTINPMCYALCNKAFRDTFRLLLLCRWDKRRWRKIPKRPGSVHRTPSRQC
# M1 antag: antagonists of human M1 muscarinic receptor | hit rate 1.3% among 360,000 | AID 588852 | inhibition, % at 3 µM | CHO-K1 hM1, Fluo-8 calcium fluorescence, ACh EC80 antagonist;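 active = percent inhibition above its own plate's cutoff, namely the mean of that plate's compound wells plus 3 SD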;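 note: peak over basal fluorescence ratio during 140 s after agonist addition; 0% = ACh EC80 plus DMSO and 100% = DMSO alone without agonist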
# TAAR1 antag: antagonists of human TAAR1; Q96RJ0; CHO RD-HGA16 TAAR1, Fluo-8 calcium fluorescence, antagonist; inhibition, % at 3 µM; hit rate 1.5% among 360,000;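 active = inhibition above a per-plate cutoff, the mean inhibition of test compounds on that plate plus 3 SD, cut at about 49% in these data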;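 note: 0% = DMSO plus EC80 beta-PEA response and 100% = DMSO alone without agonist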
#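 Test system: hTAAR1-expressing CHO RD-HGA16 cells, Gα16-coupled; Probe or stimulus: EC80 β-phenethylamine stimulus; Compound dosing: single nominal final test compound concentration of 3 µM; Timing: 140 s kinetic read after compound, 140 s after agonist; Signal: Fluo-8 calcium-sensitive fluorescence; Measure: % inhibition of agonist calcium response; Controls: DMSO and EC80 PEA controls.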
# TAAR1 agonist: human TAAR1 agonism. Q96RJ0. activation, % at 3 µM. CHO RD-HGA16 TAAR1, Fluo-8 calcium fluorescence; vehicle wells 0%, saturating PEA agonist 100%. AID 624467. hit rate 0.99% among 360,000;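 active = activation above the mean activation of all test compounds in the run plus 3 SD, cut at about 38% in these data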
#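 System: CHO-derived RD-HGA16 cells with stable Gα16 and human TAAR1 / Times: 17-24 h plating, Fluo-8 75 min 37 °C, 30 min RT / Technique: calcium-sensitive Fluo-8 signal, excitation 470-495, emission 515-575 nm / Measure: % activation relative to PEA EC100 response / Benchmarks: DMSO and PEA EC100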
# CHRM1 agonist: human M1 muscarinic receptor agonism; P11229; CHO-K1 hM1, Fluo-8 calcium fluorescence, agonist mode; 0% DMSO, 100% acetylcholine EC100; activation, % at 3 µM; hit rate 0.33% among 360,000; AID 588814;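 active = activation above the run's mean compound activation plus 3 SD, cut at about 16% in these data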;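 note: peak over basal fluorescence ratio within a 140 s kinetic read after compound addition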
# TAAR1 nonsel count: nonselective antagonist in TAAR1 antagonist counter-screen. shares compounds with TAAR1 antag. counterscreen cell line, calcium fluorescence, antagonist mode. inhibition, % at 3 µM. hit rate 77% among 2,400. AID 651780; in the data active = inhibition above about 22%;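 note: CHO-Ga16 host cells stimulated with ATP at an EC80 level; 0% = agonist EC80 plus vehicle and 100% = vehicle without agonist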
# TAAR1 ant conf: confirmation of human TAAR1 antagonists. shares compounds with TAAR1 antag. TAAR1-expressing cells, fluorescence antagonist read-out. inhibition, % at 3 µM. hit rate 40% among 2,400. AID 651785; in the data active = inhibition above about 49%;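 note: CHO-Ga16 host cells challenged with agonist PEA near its EC80; 0% = agonist at EC80 plus vehicle and 100% = vehicle with no agonist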
# Ga16 ag counter: nonselective Ga16 agonism, counter-screen; shares compounds with TAAR1 antag; Ga16-expressing cells, calcium fluorescence, agonist counterscreen; activation, % at 3 µM; hit rate 18% among 2,400; AID 651953; in the data active = activation above about 12%;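 note: 0% = vehicle wells and 100% = saturating stimulus response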
# TAAR1 ag counter: counter-screen for human TAAR1 antagonists: TAAR1 agonists; shares compounds with TAAR1 antag; AID 651955; hTAAR1 cell line, fluorescence activation, agonist mode; activation, % at 3 µM; hit rate 2% among 2,400; in the data active = activation above about 37%;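 note: CHO cells stably expressing TAAR1 with calcium dye readout; 0% = DMSO vehicle and 100% = full agonist response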
# The depositor's hits bear a star; . = no result given. Sampled rows, rich in hits. Any-hit rate of the full collection: about 3.4%.
SMILES,M1 PAM,M1 antag,TAAR1 antag,TAAR1 agonist,CHRM1 agonist,TAAR1 nonsel count,TAAR1 ant conf,Ga16 ag counter,TAAR1 ag counter
COc1ccccc1CN(Cc1nc2ccccc2c(=O)[nH]1)S(=O)(=O)c1ccc2ccccc2c1,-25,43*,70*,7,-7,25*,56*,7,10
Cc1ccc(C(=O)C2C(=O)C3CCC2C3)cc1 (stereo unspecified),-7,2,0,3,-3,.,.,.,.
O=C(NC1CCCc2ccccc21)C1CCC(CNS(=O)(=O)c2cccc3nsnc23)CC1 (stereo unspecified),5,-3,57*,8,1,15,42,6,19
CCOC(=O)c1ccccc1-c1cn2cc(Cl)ccc2n1,2,0,4,-3,-9,.,.,.,.
COc1ccc(C2=NS(=O)(=O)N(C)C(C(=O)N(C)Cc3ccccc3)=C2)cc1OC,-7,-11,52*,7,-5,23*,34,8,6
Cc1ccc(NC(=O)/C(C#N)=C/c2cn(CC(=O)NCc3ccco3)c3ccccc23)cc1C,5,-5,-14,1,-4,.,.,.,.
O=C(O)CSc1nnc(-c2ccc(Cl)cc2Cl)n1-c1ccc(Br)cc1,9,-12,4,0,-6,.,.,.,.
CN(C)CCNC(=O)Nc1ccc(F)cc1F,11,-7,-9,12,-1,.,.,.,.
Cc1ccc(NC(=O)c2ccccc2OCC(=O)Nc2ccccc2F)cc1S(=O)(=O)N(C)C,-4,17,68*,26,1,34*,52*,10,6
O=C(Nc1ccncc1)c1cncc(Br)c1,7,-6,-12,3,-1,.,.,.,.
CC(=O)c1cccc(NC(=O)C(C)OC(=O)c2ccc3ncsc3c2)c1 (stereo unspecified),4,4,-10,1,-1,.,.,.,.
C/C(=N\NC(=O)c1cc(C)nc2ccccc12)c1ccc([N+](=O)[O-])cc1,-7,5,-4,1,-7,.,.,.,.
Cc1cccc(C)c1NC(=O)CN(Cc1ccccc1)Cc1ccccc1,2,-24,62*,16,18*,23*,26,4,9
Cc1csc(NC(=O)CSC2=NS(=O)(=O)c3ccccc3N2)n1,2,-11,10,-1,0,.,.,.,.
Cc1ncc(CO)c2c1Oc1nc(-c3ccccc3)nc(SCC(=O)N(C)c3ccccc3)c1C2,.,.,62*,8,.,27*,46,6,7
COc1ccc(NC(=O)c2ccccc2SCc2ccccc2)cc1,9,-19,11,1,-2,.,.,.,.
Fc1ccc2cnc(-c3ccccc3)c(-c3cccc(C(F)(F)F)c3)c2c1,14,-6,24,-1,-1,.,.,.,.
C=CC[C@@H](CC(=O)N(CCO)Cc1ccccc1)C(=O)NC[C@@H](OC(=O)[C@@H](CC=C)CC(=O)OC(C)(C)C)c1ccccc1,-5,14,59*,17,-6,29*,39,8,10
Cc1cc(OCC(=O)Nc2ccc(N3CCN(C(=O)c4ccco4)CC3)cc2)cc(C)c1Cl,-7,5,86*,34,-1,51*,71*,18*,18
COc1cc(C(C)=O)ccc1OCC(=O)Nc1ccccc1N1CCCCC1,-8,14,55*,3,-6,9,37,3,9
Cn1c(N)c(C(=O)COC(=O)C2(c3cccc(F)c3)CCCC2)c(=O)n(C)c1=O,1,12,63*,16,-1,32*,51*,8,13
Cc1sc2ncnc(NCC(O)c3ccccc3)c2c1C (stereo unspecified),-11,16,10,5,-1,.,.,.,.
COC(=O)[C@]1(C)CCC[C@@]2(C)C3CC[C@@]4(C)C[C@]3(CCC21)CC(=O)N4Cc1ccc(OC)cc1 (stereo partly specified),4,7,12,9,0,.,.,.,.
CCCn1c(Nc2nc3ccccc3n2C)nc2ccccc21,6,1,-23,30,-3,.,.,.,.
O=C(OCC(=O)N(CCc1ccccc1)Cc1ccccc1)c1ccccc1NCCO,-8,27,62*,5,0,29*,47,4,3
SMILES,M1 PAM,M1 antag,TAAR1 antag,TAAR1 agonist,CHRM1 agonist,TAAR1 nonsel count,TAAR1 ant conf,Ga16 ag counter,TAAR1 ag counter
CC1=CC(C)(C)N(C(=O)CCl)c2cc(C)ccc21,5,-4,-13,0,-6,.,.,.,.
COc1ccc(NC(=O)N(Cc2cc3cc(OC)ccc3[nH]c2=O)CC2CCCO2)cc1 (stereo unspecified),-3,10,56*,13,0,27*,41,7,5
C/C=C/c1cccc(-c2nc(C(=O)NC3CCCC3)cc3c2[C@@H](CCO)N(S(=O)C(C)(C)C)C3)c1 (stereo partly specified),-2,4,-7,0,-5,.,.,.,.
CCC(c1nnnn1-c1ccc2c(c1)OCCO2)N1CCN(c2ccc(C)cc2)CC1 (stereo unspecified),.,.,6,1,.,.,.,.,.
COc1ccc2c(c1)C(SCC(=O)NCCc1ccc(Cl)cc1)CC(C)(C)O2 (stereo unspecified),4,5,62*,6,3,18,43,6,35
O=C(CN1c2ccccc2Sc2ccccc21)NNC(=O)Nc1cccc(Cl)c1,3,-2,58*,1,-3,13,37,0,2
NS(=O)(=O)c1cccc(NC(=O)COC(=O)CCC2CCCC2)c1,-5,5,-4,4,5,.,.,.,.
Nc1ncnc2c1ncn2[C@@H]1O[C@H](CNCC(O)CO)[C@@H](O)[C@H]1O (stereo partly specified),9,-21,-12,0,1,.,.,.,.
Cc1ccc(C(C(=O)NCC2CCCO2)N(Cc2ccccc2)C(=O)c2ccc(-c3ccccc3)[nH]2)o1 (stereo unspecified),-2,6,67*,9,-5,31*,42,8,14
C/C(=N\OCc1nc2ccccc2c(=O)n1/N=C/c1cc([N+](=O)[O-])ccc1O)c1ccccc1,0,1,64*,9,0,31*,47,8,5
O=C(Cc1ccccc1F)N1CCN(S(=O)(=O)c2ccc(Cl)cc2)CC1,0,-4,14,5,-6,.,.,.,.
Cc1cccc(NS(=O)(=O)c2ccc(NC(=O)N3CCCCC3)cc2)c1,2,1,26,22,6,.,.,.,.
O=C(N/N=C/C=C/c1ccccc1[N+](=O)[O-])c1cc(-c2cccnc2)nc2ccccc12,-19,13,59*,11,-10,33*,43,4,-1
